In ChEMBL document CHEMBL1141402 (J Med Chem, 2007):
Activity calls are given as the source filed them. Residues, ends and D or L forms follow the SMILES beside them.

How the values were obtained:
Mus musculus [1] = species: Mus musculus; assay: Antinociceptive activity in Swiss Albino mouse assessed as effect on jumping by hot plate method at 10 ug; assay type: functional
Summary of the method: (§1)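 Mice given peptide i.c.v. in 0.9% NaCl, then put on a 55 ± 0.5 °C hot plate 5 min later. Latencies to paw licking, rearing and jumping recorded with a 240 s cut-off and converted to %MPE against saline control latencies. 10 mice per group; one-way ANOVA with Student-Newman-Keuls post hoc.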

Mus musculus [2] = species: Mus musculus; assay: Antinociceptive activity in Swiss Albino mouse assessed as effect on rearing by hot plate method at 10 ug; assay type: functional; summary of the method: as §1
Mus musculus [3] = species: Mus musculus; assay: Antinociceptive activity in Swiss Albino mouse assessed as effect on paw licking by hot plate method at 10 ug; assay type: functional; summary of the method: as §1
Mus musculus [4] = species: Mus musculus; assay: Antagonist effect on DAMGO-induced paw licking in Swiss Albino mouse by hot plate method; assay type: functional, organism-based
Summary of the method: (§2)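 Mice dosed i.c.v. into the left lateral ventricle, drugs dissolved in 0.9% NaCl; test compound given against endomorphin-2 (3 µg/animal) or DAMGO. Placed on a 55 ± 0.5 °C hot plate 5 min after injection. Latencies to paw licking, rearing and jumping recorded with a 240 s cut-off and expressed as %MPE from control (saline) and test latencies. 10 mice per group; two-way ANOVA with Student-Newman-Keuls.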

[5] = molecular target: T1, Delta-type opioid receptor (Homo sapiens, UniProt P41143); assay: Activity at delta opioid receptor assessed as increase in calcium level in CHO cells by aequorin luminescence based calcium assay; assay type: functional, cell-based
Mus musculus [6] = species: Mus musculus; assay: Antagonist effect on endomorphin-2-induced rearing in Swiss Albino mouse by hot plate method; assay type: functional, organism-based; summary of the method: as §2
[7] = molecular target: Mu-type opioid receptor (Cavia porcellus) (UniProt P97266); assay: Agonist activity at mu opioid receptor by inhibition of TAPP-induced muscle contraction in guinea pig ileum at upto 10 uM; assay type: functional, tissue-based
Summary of the method: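 A 2-3 cm segment taken at least 10 cm from the ileocecal junction and mounted in a 20 mL bath of modified Krebs' buffer (NaCl 150, KCl 4.3, CaCl2 1.25, MgCl2 1.0, NaH2PO4 1.7, NaHCO3 25.0, glucose 11.0 mM). Buffer gassed with 95% O2/5% CO2 at 37 °C. Stimulated at 10 pulses/min, 4 ms each, with force-transducer recording. IC50 obtained by regression of the concentration-response curve.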

[8] = molecular target: Delta-type opioid receptor (Mus musculus) (UniProt P32300); assay: Antagonist activity at delta opioid receptor by inhibition of DPDPE-induced muscle contraction in isolated mouse vas deferens; assay type: functional, tissue-based
Mu-type opioid receptor [9] = molecular target: Mu-type opioid receptor (Rattus norvegicus, UniProt P33535); assay: Displacement of [3H]DAMGO from mu opioid receptor in rat brain membrane; assay type: cell membranes
Summary of the method: (§3)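 Rat brain membranes incubated for 2 h at 0 °C with [3H]DAMGO (0.72 nM; µ) or [3H]DSLET (0.78 nM; δ). IC50 read from log dose-displacement curves. […] Three to four determinations.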

Mus musculus [10] = species: Mus musculus; assay: Antagonist effect on endomorphin-2-induced jumping in Swiss Albino mouse by hot plate method; assay type: functional, organism-based; summary of the method: as §2
Mus musculus [11] = species: Mus musculus; assay: Antagonist effect on DAMGO-induced rearing in Swiss Albino mouse by hot plate method; assay type: functional, organism-based; summary of the method: as §2
Mus musculus [12] = species: Mus musculus; assay: Antagonist effect on endomorphin-2-induced paw licking in Swiss Albino mouse by hot plate method; assay type: functional, organism-based; summary of the method: as §2
[13] = molecular target: Mu-type opioid receptor (Cavia porcellus) (UniProt P97266); assay: Antagonist activity at mu opioid receptor by inhibition of TAPP-induced muscle contraction in guinea pig ileum; assay type: functional, tissue-based
Mus musculus [14] = species: Mus musculus; assay: Antagonist effect on DAMGO-induced jumping in Swiss Albino mouse by hot plate method; assay type: functional, organism-based; summary of the method: as §2
Mu-type opioid receptor [15] = molecular target: Mu-type opioid receptor (Cavia porcellus, UniProt P97266); assay: Agonist activity at mu opioid receptor by inhibition of electrically evoked muscle contraction in guinea pig ileum; assay type: functional, tissue-based
[16] = molecular target: Delta-type opioid receptor (Mus musculus) (UniProt P32300); assay: (§4) Agonist activity at delta opioid receptor by inhibition of electrically evoked muscle contraction in isolated mouse vas deferens; assay type: functional, tissue-based
Summary of the method: (§5)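 Mouse vas deferens from adult male Swiss Webster mice (30-50 g), killed by cervical dislocation. Field stimulation used 1 ms pulse trains at 0.15 Hz. IC50 taken from the twitch-height reduction across doses.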

Mu-type opioid receptor [17] = molecular target: Mu-type opioid receptor (Homo sapiens, UniProt P35372); assay: Activity at mu opioid receptor assessed as increase in calcium level in CHO cells by aequorin luminescence based calcium assay; assay type: functional, cell-based
[18] = molecular target: T1, Delta-type opioid receptor; assay: Antagonist activity against delta opioid receptor assessed as effect on deltorphin-2-induced calcium response in CHO cells by aequorin luminescence based calcium assay; assay type: functional, cell-based; details: read-out: pA2 (converted)
Summary of the method: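 CHO cells expressing DOR and aequorin. Compounds in BSA medium, then 25 000 cells injected per well. Luminescence recorded for 30 s, cells lysed with 0.3% Triton X-100 and read for a further 15 s. Signal given as fractional luminescence (agonist peak over agonist plus lysis total), from concentration-response curves. Three independent experiments, each in duplicate.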

[19] = molecular target: Delta-type opioid receptor (Mus musculus, UniProt P32300); assay: as §4; assay type: functional, tissue-based; summary of the method: as §5
[20] = molecular target: Delta-type opioid receptor (Rattus norvegicus, UniProt P33533); assay: Displacement of [3H]DSLET from delta opioid receptor in rat brain membrane; assay type: cell membranes; summary of the method: as §3
Delta-type opioid receptor (Rattus norvegicus, UniProt P33533), sequence (P33533 whole entry): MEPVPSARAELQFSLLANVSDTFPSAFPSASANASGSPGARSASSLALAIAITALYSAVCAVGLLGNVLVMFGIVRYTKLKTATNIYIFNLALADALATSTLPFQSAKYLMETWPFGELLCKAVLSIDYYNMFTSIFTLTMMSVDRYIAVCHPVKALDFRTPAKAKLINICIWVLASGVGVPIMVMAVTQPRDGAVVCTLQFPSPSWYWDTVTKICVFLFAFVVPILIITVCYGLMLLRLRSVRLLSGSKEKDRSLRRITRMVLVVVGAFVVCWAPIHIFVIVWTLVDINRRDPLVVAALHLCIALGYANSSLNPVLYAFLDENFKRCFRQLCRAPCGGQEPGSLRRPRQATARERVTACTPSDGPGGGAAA

Mu-type opioid receptor (Rattus norvegicus, UniProt P33535), sequence (P33535 whole entry): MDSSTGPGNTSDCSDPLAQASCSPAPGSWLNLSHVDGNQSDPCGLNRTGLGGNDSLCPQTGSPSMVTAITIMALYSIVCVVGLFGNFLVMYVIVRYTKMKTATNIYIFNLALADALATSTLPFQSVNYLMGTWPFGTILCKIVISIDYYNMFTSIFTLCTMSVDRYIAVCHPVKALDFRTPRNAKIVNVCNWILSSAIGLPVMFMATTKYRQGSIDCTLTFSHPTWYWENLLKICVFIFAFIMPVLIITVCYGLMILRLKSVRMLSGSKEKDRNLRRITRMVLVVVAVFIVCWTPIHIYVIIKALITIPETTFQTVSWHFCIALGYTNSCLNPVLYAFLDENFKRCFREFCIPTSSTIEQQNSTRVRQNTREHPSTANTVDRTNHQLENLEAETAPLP
Mu-type opioid receptor (Homo sapiens, UniProt P35372), sequence (P35372 whole entry): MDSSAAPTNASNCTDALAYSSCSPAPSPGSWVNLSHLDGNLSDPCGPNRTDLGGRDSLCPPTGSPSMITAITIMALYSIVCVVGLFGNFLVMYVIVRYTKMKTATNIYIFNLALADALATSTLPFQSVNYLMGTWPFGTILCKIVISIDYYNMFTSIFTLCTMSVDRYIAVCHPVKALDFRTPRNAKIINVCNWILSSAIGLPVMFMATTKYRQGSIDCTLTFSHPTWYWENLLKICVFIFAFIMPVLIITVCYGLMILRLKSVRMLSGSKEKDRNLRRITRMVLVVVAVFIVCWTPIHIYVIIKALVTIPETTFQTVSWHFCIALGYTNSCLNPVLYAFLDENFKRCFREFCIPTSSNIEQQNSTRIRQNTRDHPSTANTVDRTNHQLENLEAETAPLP
Mu-type opioid receptor (Cavia porcellus), sequence (P97266 whole entry): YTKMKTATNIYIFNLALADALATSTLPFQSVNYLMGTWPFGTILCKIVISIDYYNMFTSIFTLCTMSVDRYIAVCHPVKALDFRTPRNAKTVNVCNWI
Mu-type opioid receptor (Cavia porcellus, UniProt P97266), sequence (P97266 whole entry): as above
Delta-type opioid receptor (Mus musculus), sequence (P32300 whole entry): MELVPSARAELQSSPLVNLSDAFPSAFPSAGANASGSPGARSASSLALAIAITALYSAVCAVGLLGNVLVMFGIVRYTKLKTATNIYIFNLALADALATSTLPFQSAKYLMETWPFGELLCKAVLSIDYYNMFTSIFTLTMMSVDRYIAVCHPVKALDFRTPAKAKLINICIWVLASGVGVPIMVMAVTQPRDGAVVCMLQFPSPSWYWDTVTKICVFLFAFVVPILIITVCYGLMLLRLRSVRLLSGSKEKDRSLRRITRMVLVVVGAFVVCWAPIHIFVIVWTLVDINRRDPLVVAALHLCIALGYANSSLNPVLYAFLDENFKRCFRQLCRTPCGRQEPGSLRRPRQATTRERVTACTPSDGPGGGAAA
T1 sequence (P41143 whole entry): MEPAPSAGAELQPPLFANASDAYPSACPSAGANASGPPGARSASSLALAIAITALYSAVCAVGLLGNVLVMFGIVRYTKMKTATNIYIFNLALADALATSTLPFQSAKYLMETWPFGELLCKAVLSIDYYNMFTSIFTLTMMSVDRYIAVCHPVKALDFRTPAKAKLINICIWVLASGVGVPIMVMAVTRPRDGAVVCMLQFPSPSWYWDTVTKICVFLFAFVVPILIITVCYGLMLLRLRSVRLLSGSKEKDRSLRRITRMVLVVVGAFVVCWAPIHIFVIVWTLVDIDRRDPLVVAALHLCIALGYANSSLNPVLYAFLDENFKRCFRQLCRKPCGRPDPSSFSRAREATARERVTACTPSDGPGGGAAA
Delta-type opioid receptor (Mus musculus, UniProt P32300), sequence (P32300 whole entry): as the sequence (P32300 whole entry) above

SMILES: Cc1cc(O)cc(C)c1C[C@H](N)C(=O)N1CCC[C@H]1C(=O)N[C@@H](Cc1c[nH]c2ccccc12)C(=O)N[C@H](Cc1ccc2ccccc2c1)C(N)=O (HELM PEPTIDE1{[Cc1cc(O)cc(C)c1C[C@H](N)C(=O)[*:2]].P.W.[O=C([C@@H](Cc1ccc2ccccc2c1)N[*:1])[*:2]].[am]}$$$$V2.0) [listing 1 of 2 here]
- Activity (Mus musculus [1]): 0.58%
- Activity (Mus musculus [2]): 0.49%
- Activity (Mus musculus [3]): 0.17%

SMILES: Cc1cc(O)cc(C)c1C[C@H](N)C(=O)N1CCC[C@H]1C(=O)N[C@@H](Cc1ccccc1)C(=O)N[C@H](Cc1ccc2ccccc2c1)C(N)=O (HELM PEPTIDE1{[Cc1cc(O)cc(C)c1C[C@H](N)C(=O)[*:2]].P.F.[O=C([C@@H](Cc1ccc2ccccc2c1)N[*:1])[*:2]].[am]}$$$$V2.0)
- Activity (Mus musculus [4]): Dose-dependent effect
- EC50 [5]: 15.5 nM
- Activity (Mus musculus [6]): Dose-dependent effect
- Activity [7]: inactive
- Ke [8]: 250 nM
- Ki (Mu-type opioid receptor [9]): 1.52 nM
- Activity (Mus musculus [1]): 1.54%
- Activity (Mus musculus [10]): Dose-dependent effect
- Activity (Mus musculus [11]): Dose-dependent effect
- Activity (Mus musculus [2]): 0.18%
- Activity (Mus musculus [12]): Dose-dependent effect
- Ke [13]: 5.86 nM
- Activity (Mus musculus [3]): 0.09%
- Activity (Mus musculus [14]): Dose-dependent effect

SMILES: Cc1cc(O)cc(C)c1C[C@H](N)C(=O)N1CCC[C@H]1C(=O)N[C@@H](Cc1c[nH]c2ccccc12)C(=O)N[C@H](Cc1cccc2ccccc12)C(N)=O [listing 1 of 2 here]
- Activity (Mus musculus [1]): 23.2%
- Activity (Mus musculus [2]): 10.6%
- Activity (Mus musculus [3]): 5.35%

SMILES: NC(=O)[C@H](Cc1ccccc1)NC(=O)[C@H](Cc1c[nH]c2ccccc12)NC(=O)[C@@H]1CCCN1C(=O)[C@@H](N)Cc1ccc(O)cc1 [ENDOMORPHIN-1]
- Activity (Mus musculus [1]): 40.8%
- Activity (Mus musculus [2]): 12%
- Activity (Mus musculus [3]): 5.99%

SMILES: Cc1cc(C[C@H](N)C(=O)N2CCC[C@H]2C(=O)N[C@@H](Cc2c[nH]c3ccccc23)C(=O)N[C@H](Cc2cccc3ccccc23)C(N)=O)cc(C)c1O
- Ke [8]: 62.4 nM

SMILES: NC(=O)[C@@H](Cc1ccc2ccccc2c1)NC(=O)[C@H](Cc1c[nH]c2ccccc12)NC(=O)[C@@H]1CCCN1C(=O)[C@@H](N)Cc1ccc(O)cc1
- EC50 [5]: > 1000 nM
- IC50 (Mu-type opioid receptor [15]): 3.47 µM
- IC30 [16]: 4.18 µM
- Activity ([16]; filed as partial agonist): Partial agonist
- EC50 (Mu-type opioid receptor [17]): 248 nM

SMILES: Cc1cc(O)cc(C)c1C[C@H](N)C(=O)N1CCC[C@H]1C(=O)N[C@@H](Cc1c[nH]c2ccccc12)C(=O)N[C@H](Cc1cccc2ccccc12)C(N)=O [listing 2 of 2 here]
- IC50 (Mu-type opioid receptor [15]): 0.0158 µM
- Kb [18]: 2.57 nM
- EC50 (Mu-type opioid receptor [17]): 1.15 nM

SMILES: NC(=O)[C@@H](Cc1cccc2ccccc12)NC(=O)[C@H](Cc1ccccc1)NC(=O)[C@@H]1CCCN1C(=O)[C@@H](N)Cc1ccc(O)cc1
- EC50 [5]: > 1000 nM
- Activity (Mus musculus [1]): 0.8%
- Activity (Mus musculus [2]): 0.31%
- IC50 [19]: > 10 µM
- Ke [13]: 1250 nM
- Activity (Mus musculus [3]): 0%

SMILES: Cc1cc(C[C@H](N)C(=O)N2CCC[C@H]2C(=O)N[C@@H](Cc2ccccc2)C(=O)N[C@H](Cc2cccc3ccccc23)C(N)=O)cc(C)c1O
- Activity (Mus musculus [4]): Dose-dependent effect
- Activity (Mus musculus [6]): Dose-dependent effect
- Ke [8]: 227 nM
- Activity (Mus musculus [10]): Dose-dependent effect
- Activity (Mus musculus [11]): Dose-dependent effect
- Activity (Mus musculus [12]): Dose-dependent effect
- Ke [13]: 14.9 nM
- Activity (Mus musculus [14]): Dose-dependent effect

SMILES: Cc1cc(O)cc(C)c1C[C@H](N)C(=O)N1CCC[C@H]1C(=O)N[C@@H](Cc1c[nH]c2ccccc12)C(=O)N[C@H](Cc1ccc2ccccc2c1)C(N)=O (HELM PEPTIDE1{[Cc1cc(O)cc(C)c1C[C@H](N)C(=O)[*:2]].P.W.[O=C([C@@H](Cc1ccc2ccccc2c1)N[*:1])[*:2]].[am]}$$$$V2.0) [listing 2 of 2 here]
- EC50 [5]: 29.3 nM
- Ki (Mu-type opioid receptor [9]): 2.38 nM

SMILES: Cc1cc(C[C@H](N)C(=O)N2CCC[C@H]2C(=O)N[C@@H](Cc2c[nH]c3ccccc23)C(=O)N[C@H](Cc2ccc3ccccc3c2)C(N)=O)cc(C)c1O
- Activity (Mus musculus [4]): Dose-dependent effect
- Activity (Mus musculus [6]): Dose-dependent effect
- Activity [7]: inactive
- Activity (Mus musculus [10]): Dose-dependent effect
- Activity (Mus musculus [11]): Dose-dependent effect
- Activity (Mus musculus [12]): Dose-dependent effect
- Activity ([16]; filed as partial agonist): Partial agonist
- Ke [13]: 8.27 nM
- Activity (Mus musculus [14]): Dose-dependent effect

SMILES: NC(=O)[C@@H](Cc1ccc2ccccc2c1)NC(=O)[C@H](Cc1ccccc1)NC(=O)[C@@H]1CCCN1C(=O)[C@@H](N)Cc1ccc(O)cc1 (HELM PEPTIDE1{Y.P.F.[O=C([C@@H](Cc1ccc2ccccc2c1)N[*:1])[*:2]].[am]}$$$$V2.0)
- EC50 [5]: > 1000 nM
- Activity (Mus musculus [1]): 2.5%
- Activity (Mus musculus [2]): 0.09%
- Activity [16]: inactive
- Ke [13]: 1260 nM
- Activity (Mus musculus [3]): 0.13%

SMILES: NC(=O)[C@@H](Cc1cccc2ccccc12)NC(=O)[C@H](Cc1c[nH]c2ccccc12)NC(=O)[C@@H]1CCCN1C(=O)[C@@H](N)Cc1ccc(O)cc1
- EC50 [5]: > 1000 nM
- IC50 (Mu-type opioid receptor [15]): 4.18 µM
- Activity ([16]; filed as partial agonist): Partial agonist
- EC50 (Mu-type opioid receptor [17]): 82.1 nM

SMILES: Cc1cc(O)cc(C)c1C[C@H](N)C(=O)N1CCC[C@H]1C(=O)N[C@@H](Cc1ccccc1)C(=O)N[C@H](Cc1cccc2ccccc12)C(N)=O [listing 1 of 2 here]
- Activity (Mus musculus [1]): 2.73%
- Activity (Mus musculus [2]): 1.06%
- Activity (Mus musculus [3]): 0.13%

SMILES: Cc1cc(O)cc(C)c1C[C@H](N)C(=O)N1CCC[C@H]1C(=O)N[C@@H](Cc1ccccc1)C(=O)N[C@H](Cc1cccc2ccccc12)C(N)=O [listing 2 of 2 here]
- EC50 [5]: 3.55 nM
- Ki (Mu-type opioid receptor [9]): 1.24 nM
- Ki [20]: 27.1 nM
